Compound activity (PubChem BioAssay)
ARFGAP1 inhibitor – inhibitors of rat ARFGAP1 GAP activity, primary screen, biochemical, fluorescence polarization, GDP tracer; ADP-ribosylation factor GTPase-activating protein 1 (Rattus norvegicus), Q62848; Arfgap1-stimulated ARF1 GTP hydrolysis, GDP FP detection; inhibition, % at 16.5 µM; hit rate 0.26% among 360,000;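 active = inhibition above a per-plate limit, mean inhibition of low control wells plus 3 SD, cut at about 25% in these data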;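 also: 0% = DMSO wells with enzyme and 100% = wells lacking Arfgap1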
Target sequence (Q62848 1-136 limits assumed): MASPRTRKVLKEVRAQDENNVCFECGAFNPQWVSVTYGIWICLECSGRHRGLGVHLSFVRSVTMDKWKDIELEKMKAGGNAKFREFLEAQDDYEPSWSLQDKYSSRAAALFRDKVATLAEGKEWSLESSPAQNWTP
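Replicates: Single well per compound | Assay system: Truncated rat Arfgap1 GAP domain | Control set: No-Arfgap1 wells (100%) versus DMSO full-reaction wells (0%) | Times: Enzyme reaction 120 min at 25 °C after 20 min preincubation | Reagent: Human ARF1(Δ1-17)-GTP substrate | Measured by: Tracer-displacement fluorescence polarization with EDTA stop, 620/688 nm | Measure: Percent inhibition of Arfgap1-stimulated GTP hydrolysis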
APOBEC3A inh – APOBEC3A ssDNA deaminase inhibitors, primary screen, selectivity assay for APOBEC3G inhibitor project, biochemical, FAM/TAMRA oligo cleavage fluorescence. recombinant A3A, FAM/TAMRA ssDNA deamination fluorescence. inhibition, % at 20 µM. hit rate 0.41% among 330,000;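 active = at least 40% inhibition at 20 µM here, with at most 30% in a related deaminase screen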;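 also: plate controls were A3A with DMSO for no effect and wells lacking A3A enzyme for full effect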
Target sequence (P31941 whole entry, looked up): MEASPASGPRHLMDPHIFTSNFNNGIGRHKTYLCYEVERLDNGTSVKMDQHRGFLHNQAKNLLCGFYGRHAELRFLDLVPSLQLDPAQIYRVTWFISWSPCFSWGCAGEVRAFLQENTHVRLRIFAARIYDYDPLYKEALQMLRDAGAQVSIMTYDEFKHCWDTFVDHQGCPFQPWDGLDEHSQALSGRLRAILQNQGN
SUMO Mot1 rescue – yeast Mot1-301 growth rescue at high temperature, primary screen, SUMOylation pathway inhibitor project, S. cerevisiae, ATP luminescence, 38.5C. S. cerevisiae Mot1-301 growth rescue; percent above DMSO median, 100 means doubled. growth rescue, % at 18.8 µM. hit rate 1% among 320,000;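 active = every valid replicate shows activation above 250% relative to neutral control wells; inactive = the rest, any valid replicate at or below 250%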;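 also: OY570 slx delta 5 strain wells were the positive control but not used for scaling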
ASAP1 inh – inhibitors of human ASAP1 ArfGAP activity, primary screen, biochemical, fluorescence polarization | Arf-GAP with SH3 domain, ANK repeat and PH domain-containing protein 1 (Homo sapiens), … | ASAP1-stimulated ARF1 GTP hydrolysis, GDP FP detection | hit rate 0.19% among 360,000 | inhibition, % at 16.5 µM; in the data active = inhibition above about 25%;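 also: 0% = vehicle with enzyme and substrate and 100% = no enzyme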
Target sequence (Q9ULH1 325-724 limits assumed): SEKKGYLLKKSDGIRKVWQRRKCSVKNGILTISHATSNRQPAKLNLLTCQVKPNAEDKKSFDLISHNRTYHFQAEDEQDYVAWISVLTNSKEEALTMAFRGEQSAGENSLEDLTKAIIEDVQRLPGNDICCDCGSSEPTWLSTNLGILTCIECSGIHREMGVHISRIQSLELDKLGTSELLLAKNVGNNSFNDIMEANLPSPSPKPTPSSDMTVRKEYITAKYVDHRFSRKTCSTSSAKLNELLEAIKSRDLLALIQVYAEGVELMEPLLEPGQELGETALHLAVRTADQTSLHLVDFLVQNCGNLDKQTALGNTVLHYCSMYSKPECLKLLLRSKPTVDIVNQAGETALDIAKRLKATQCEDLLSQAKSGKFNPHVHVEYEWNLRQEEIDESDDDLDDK
APOBEC3G inh – APOBEC3G DNA deaminase inhibitors, primary screen, biochemical, fluorescence, single-stranded DNA substrate, uHTS; recombinant A3G, ssDNA deamination FAM/TAMRA fluorescence; inhibition, % at 20 µM; hit rate 0.28% among 330,000; AID 493012, 2011;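 active = inhibition of at least 40% at 20 µM, with no more than 30% in the related APOBEC3A deaminase screen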;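 also: plate controls were DMSO wells with A3G for no effect and wells lacking A3G enzyme for full effect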
Statin myotox sup – suppressors of statin myotoxicity in C2C12 myotubes, primary screen, cell-based, single point, plate reader; AID 602340, 2012; rescue of ATP level, % at 7.49 µM; C2C12 myotubes + simvastatin, ATP luminescence, 48 h; scaled: DMSO 0, geranylgeraniol control 100; hit rate 0.78% among 330,000;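 active = mean ATP rescue above about 67%, or every replicate alone reaching that limit, limit read from the data, passing the limit was not always enough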;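 also: myotubes were challenged with 10 µM simvastatin during compound exposure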
Yeast Mot1 SUMO – growth restoration of Mot1-301 yeast on galactose, dose response, SUMO pathway inhibitor project, whole organism, S. cerevisiae, ATP luminescence, cherry-picked samples. shares compounds with SUMO Mot1 rescue. S. cerevisiae Mot1-301 galactose growth, 24 h; -100 = growth of slx-deleted rescue strain. growth activity, percent, % at 42 µM. 2,300 tested, under 10 active. AID 493004, 2010;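 active = Signal drops as the depositor expects, and the fitted half-maximal dose is no more than ten times the top valid tested dose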;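 also: more negative values mean stronger growth rescue toward the control strain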
An asterisk follows results filed as active; · = no result given; + = active, no number. Only some compounds are listed: those with a hit (about 2.1% of all), similar ones and a draw of the others.

SMILES	ARFGAP1 inhibitor	APOBEC3A inh	SUMO Mot1 rescue	ASAP1 inh	APOBEC3G inh	Statin myotox sup	Yeast Mot1 SUMO
COc1cc([N+](=O)[O-])cc(/C=N/NC(=O)c2cc(C)nc3ccccc23)c1O	3.9	-0.5	758.0*	6.2	-0.3	·	1.0
C=CCN1c2ccccc2[C@]23C[C@@H](C(=O)OC)N=C2NC(C(=O)OC)=C(C(=O)OC)[C@H]13	-6.9	-1.5	833.7*	-5.2	-8.4	8.9	-0.5
COc1ccccc1OCCCn1cc(C#N)c2ccccc21	-2.5	-3.6	832.2*	11.3	-3.1	-3.3	-0.2
COc1ccc(C(=O)N/C(=C\c2cc(OC)c(OC)cc2[N+](=O)[O-])C(=O)NCCO)cc1	6.2	2.1	992.8*	7.3	-8.4	·	0.0
CCOC(=O)C(=O)/C(=C\N(C)C)c1onc(-c2ccccc2Cl)c1C(=O)OC	4.5	-4.9	-16.1	0.7	-7.5	·	·
O=C(COC(=O)c1ccc([N+](=O)[O-])s1)c1ccc[nH]1	-11.1	-1.0	516.2*	-11.6	-3.2	2.7	-2.9
CCCNC(=O)[C@@H]1[C@@H](CO)[C@@H]2Cn3c(ccc(C4=CCCCC4)c3=O)[C@H]1N2Cc1cocn1	·	·	·	·	·	-0.7	·
Cc1c(NC(=O)c2ccc(N(C)S(C)(=O)=O)cc2)c(=O)n(-c2ccccc2)n1C	3.4	2.0	+	-1.5	-1.9	4.5	0.5
CC(=O)Nc1ccc2c(c1)C(=O)N(C)[C@@H]1CC[C@H](CC(=O)NCc3ccc4c(c3)OCO4)O[C@@H]1CO2	·	·	·	·	·	-18.1	·
Cc1nn(C)cc1CNC(=O)C1CCC(=O)N(Cc2cccc(C(F)(F)F)c2)C1 (stereo not given)	7.7	-0.8	374.7*	3.8	-4.7	·	-0.1
COc1ccc(N2CC(C(=O)N3CCc4ccccc43)CC2=O)cc1 (stereo not given)	5.4	-4.9	449.9*	-1.6	-2.9	4.5	-0.1
CCCCCNC(=O)c1ccc2c(=O)n(CC3CCCO3)c(=O)[nH]c2c1 (stereo not given)	1.9	1.5	772.9*	-7.3	-1.7	·	0.3
O=C(NC1CCCC1)C(c1cccs1)N(C(=O)c1ccno1)c1ccccc1 (stereo not given)	3.7	-0.4	815.0*	1.8	-2.2	·	0.2
CCC(C)NCCCCOc1ccc(Br)cc1 (stereo not given)	10.5	-2.0	33.4	8.4	-6.9	·	·
Cc1ccc(C(=O)c2cc([N+](=O)[O-])ccc2N2CCOCC2)cc1C	10.3	-4.8	-20.9	-4.8	-2.6	·	·
CCCN1C[C@H](C)[C@H](OC)CN(C)C(=O)c2cc(NC(=O)c3ccno3)ccc2OC[C@H]1C	·	·	·	·	·	-3.3	·
Cc1ccc(-c2nc(CS(=O)(=O)CC(=O)NC3CCCCC3C)c(C)o2)cc1 (stereo not given)	7.0	1.5	698.6*	-15.0	4.9	-1.5	0.9
O=C(c1cc2ccccc2o1)N1CCCC1	-0.1	-4.4	+	-6.6	-18.7	·	-0.4
C/C(O)=C(\N=Nc1cc(C)ccc1O)C(N)=O	11.2	-4.5	+	-19.3	-5.1	·	0.6
COc1ccc(-c2cc(C(F)(F)F)nc(SCCC(=O)Nc3cc(C)on3)n2)cc1	11.9	-0.4	17.2	-10.3	-3.6	·	·
Cc1oc(C(C)(C)C)cc1C(=O)Nc1ccc2c(c1)OCO2	-4.6	-4.6	8.7	3.3	-7.6	-16.9	·
Cc1ccc(CNC(=O)CCNS(=O)(=O)c2cccs2)cc1	1.1	-5.1	+	13.5	-2.5	·	0.6
COCC(=O)N(C)C[C@@H]1Oc2ncc(C#C[C@H](C)O)cc2C(=O)N([C@@H](C)CO)C[C@H]1C	·	·	·	·	·	-0.8	·
COc1nc(OC)nc(N2CCC(C(=O)NC3CCCCCC3)CC2)n1	-4.8	-1.6	382.1*	-0.9	-3.7	0.0	0.6
O=C(N[C@@H]1CC[C@H](CCn2cc(C3CCCCC3)nn2)O[C@H]1CO)c1cccnc1	·	·	·	·	·	0.5	·
SMILES	ARFGAP1 inhibitor	APOBEC3A inh	SUMO Mot1 rescue	ASAP1 inh	APOBEC3G inh	Statin myotox sup	Yeast Mot1 SUMO
Cc1ncsc1C(=O)N1N=C2/C(=C/c3ccc(N4CCOCC4)cc3)CCCC2C1c1ccc(N2CCOCC2)cc1 (stereo not given)	·	-0.2	-6.9	·	-2.6	6.7	·
COc1cc(-c2nnc(SCC#CCO)o2)cc(OC)c1OC	-1.4	-2.7	966.6*	-8.2	-1.5	114.4*	0.6
N#C/C(=N\Nc1cccc(F)c1)C(=N)N1CCCCCC1	13.1	6.2	605.3*	-1.7	-2.7	·	0.0
COc1cc(/C=N/NC(=O)c2cccc([N+](=O)[O-])c2)ccc1OCc1ccccc1	-13.0	-7.3	19.0	8.5	-5.3	-62.9	·
Cc1ccc(SC[C@H](C)CN2CC[C@H](C)CCC2=O)cc1	6.7	-3.0	460.3*	-1.8	-8.9	-9.3	0.0
Cc1noc(C)c1NC(=O)NCC[C@H]1CC[C@H](NC(=O)Nc2cccc(Cl)c2)[C@@H](CO)O1	·	·	·	·	·	-9.4	·
CC(C)(C)C(=O)NCC12C=CC(O1)C1C(=O)N(c3ccccc3)C(=O)C12 (stereo not given)	-7.4	-2.1	12.5	-15.0	33.6	-26.3	·
CCCC(=O)Nc1ccc2c(c1)C(=O)N(C)C[C@H](OC)[C@@H](C)CN(C(=O)c1ccncc1)[C@H](C)CO2	·	·	·	·	·	-1.5	·
Cc1ccccc1S(=O)(=O)N1C[C@H](O)COC[C@H]2O[C@H](CC(=O)N3CCN(C)CC3)CC[C@@H]21	·	·	·	·	·	-7.1	·
C[C@@H]1CN([C@@H](C)CO)C(=O)c2cc(N(C)C)ccc2O[C@@H](C)CCCCO[C@H]1CN(C)C(=O)C1CCCCC1	·	·	·	·	·	-6.8	·
O=C(c1cc2ccccc2o1)N1CCN(C/C=C/c2ccccc2)CC1	-5.2	-2.9	540.8*	2.5	-7.9	17.0	-0.3
O=C(COc1ccc2c(-c3ccccc3)cc(=O)oc2c1)NCC1CCC(C(=O)O)CC1 (stereo not given)	-5.3	-0.5	210.1	-7.6	12.0	-3.7	·
Brc1ccc(CN2C3=NCCCN3c3ccccc32)cc1	-8.4	1.4	-10.2	-9.2	-11.0	·	·
COCC(=O)N1C[C@@H](C)[C@@H](OC)CN(C)C(=O)c2ccc(NC(=O)c3ccccc3)cc2OC[C@@H]1C	·	·	·	·	·	-8.4	·
